The record followed here is ChEMBL document CHEMBL1914420, “Investigation of the pyrazinones as PDE5 inhibitors: evaluation of regioisomeric projections into the solvent region” (Bioorg Med Chem Lett, 2011).

The IC50 is the point on the concentration scale where inhibition reaches its midpoint. Low values mean inhibition by little substance, high ones a need for much substance. In general, clearance refers to a measure of how efficiently the substance is removed, as volume per time. A lower clearance goes with a low capacity for elimination. A word on the bioavailability: it is the share of a dose that reaches the circulation, judged against a reference dose that is usually intravenous. Low readings indicate poor availability, high ones good availability. In general, solubility refers to the dissolved amount per volume that the medium holds. A lower solubility goes with a poorly soluble substance. The Vd is a proportionality between amount in the body and measured concentration, not a real space. Read a high Vd as extensive tissue distribution.

Data set [1] can be described thus: Selectivity ratio of IC50 for PDE11 to IC50 for PDE5. In short, it runs like this:
(§1)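 Fold selectivity calculated as PDE11 IC50/PDE5 IC50 or PDE6 IC50/PDE5 IC50, with IC50 values in nM.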

Data set [2] has as its target cGMP-specific 3',5'-cyclic phosphodiesterase (Homo sapiens, UniProt O76074). The data set is described as follows: Inhibition of PDE5.
Data set [3] in a line: Selectivity ratio of IC50 for PDE6 to IC50 for PDE5. A digest of the protocol: as §1
The nature of data set [4]: Clearance in rat at 2 mg/kg at pH 5. Particulars: in vivo. More on the design: dose 2 mg/kg. Format: ADME, organism-based.
The species named for another data set is Rattus norvegicus. The data set is described as follows: Unbound volume of distribution in rat. Format: ADME, organism-based. Particulars: in vivo.
A short description of data set [5]: Oral bioavailability in rat at 2 mg/kg. Format: ADME, organism-based. The following applies: in vivo.
Data set [6] can be described thus: Solubility of the compound at pH 6.5. Format: physicochemical. The following applies: buffer.
Data set [7] can be described thus: Volume of distribution in rat. In kind it is ADME, organism-based. Particulars: in vivo.
The nature of data set [8]: Volume of distribution in dog. The following applies: in vivo. Format: ADME, organism-based, Canis lupus familiaris. In short, it runs like this:
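Volume of distribution expressed in L/kg.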

Data set [9] is described as follows: Metabolic stability in human liver microsomes assessed as compound remaining after 1 hr. The following applies: read-out: Stability. In kind it is ADME, Microsome. A digest of the protocol:
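Human liver microsomes; percent parent compound remaining after 1 h incubation.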
For orientation: Microsomes from liver hold many membrane-bound enzymes, among them those of drug oxidation.

Data set [10] is described as follows: Clearance in dog at 2 mg/kg. In kind it is ADME, organism-based, Canis lupus familiaris. On the set-up: dose 2 mg/kg. Particulars: in vivo. A digest of the protocol: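 Clearance in mL/min/kg after a 2 mpk dose (n = 3) in vehicle 70% PEG400/20% 0.05 M citrate buffer/10% ethanol, pH 5.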

In brackets after ≈: the same amount, converted by molar mass.

As for `CCCOCCn1c(=O)nc(N2CCC(O)CC2)c2nnc(-c3ccc(OC)nc3)cc21`, the values for the Ratio IC50 in [1] and in data set [3] were 240 and 194, respectively. The molecule further displayed an IC50 in data set [2] of 0.28 nM.

Consider `CCCOCCn1c(=O)nc(N2CCN(CC(=O)O)CC2)c2nnc(-c3ccc(OC)nc3)cc21`, for which the Ratio IC50 in data set [1] amounted to 1330; in data set [3], 143. Further, half-maximal inhibition in [2] (IC50) was put at 0.1 nM.

Turning to `CCCOCCn1c(=O)nc(N2CCN(CCO)CC2)c2cnc(-c3ccc(OC)nc3)cc21`, the Ratio IC50 in data set [1] is more than 1450; in data set [3] it was 181. The molecule further returned an IC50 in data set [2] of 1.38 nM.

In the case of `CCCOCCn1c(=O)nc(NC2CCC(O)CC2)c2ncc(-c3ccc(OC)nc3)cc21` (stereo unspecified), the Ratio IC50 came out at 3830 in [1] and 1020 in data set [3]. Also, the IC50 in data set [2] turned out to be 0.1 nM.

With `CCOCCn1c(=O)nc(N2CCN(CCO)CC2)c2nnc(-c3ccc(OC)nc3)cc21`, the Ratio IC50 in data set [1] is 286; in [3], 98. In addition, the IC50 in [2] came to 2.43 nM.

Consider `CCCOCCn1c(=O)nc(NCCN2CCOCC2)c2nnc(-c3ccc(OC)nc3)cc21`, for which the Ratio IC50 in data set [1] turned out to be 6820; in data set [3], 573. This molecule also had an IC50 in data set [2] of 0.09 nM.

On to `CCCOCCn1c(=O)nc(N2CCN(CCO)CC2)c2ncc(-c3ccc(OC)nc3)cc21`, for which the figures for the Ratio IC50 in data set [1] and in [3] were more than 1220 and 381, respectively. It took 1.64 nM to reach half-maximal inhibition in [2] (IC50).

For `CCCOCCn1c(=O)nc(N2CCC(CC(=O)O)CC2)c2nnc(-c3ccc(OC)nc3)cc21`, the Ratio IC50 worked out at 1060 in [1] and 254 in data set [3]. The IC50 in data set [2] stood at 0.04 nM.

On to `COc1ccc(-c2cc3c(nn2)c(NCC(=O)N(C)C)nc(=O)n3CCOCC(F)(F)F)cn1`, for which the Ratio IC50 in data set [1] was found to be 4170; in data set [3], 2200. For the same molecule, half-maximal inhibition in data set [2] (IC50) required 0.38 nM.

On to `CCCOCCn1c(=O)c(N2CCN(CCO)CC2)nc2cnc(-c3ccc(OC)nc3)cc21`, for which the Ratio IC50 in data set [1] was found to be 2460; in [3], 157.

Consider `CCCOCCn1c(=O)nc(NCC(=O)N(C)C)c2nnc(-c3ccc(OC)nc3)cc21`, for which the figures for the Ratio IC50 in data set [1] and in data set [3] were 277 and 296, respectively. For the same molecule, the midpoint of inhibition in data set [2], the IC50, lay at 0.44 nM.

In the case of `CCCOCCn1c(=O)nc(NCCN2CCOCC2)c2cnc(-c3ccc(OC)nc3)cc21`, the Ratio IC50 in data set [1] turned out to be 9050; in data set [3], 334. In data set [2], the half-maximal inhibitory concentration (IC50) was 0.08 nM.

In the case of `CCCOCCn1c(=O)nc(N2CCCC(C(=O)O)C2)c2nnc(-c3ccc(OC)nc3)cc21` (stereo unspecified), the figures for the Ratio IC50 in [1] and in data set [3] were 297 and 162, respectively. Also, in data set [2], the IC50 is 0.06 nM.

Take `CCCOCCn1c(=O)c(NCCN2CCOCC2)nc2cnc(-c3ccc(OC)nc3)cc21`: the Ratio IC50 was found to be 4860 in data set [1] and 158 in data set [3].

As for `CCCOCCn1c(=O)nc(N2CCC(C(=O)O)CC2)c2nnc(-c3ccc(OC)nc3)cc21`, the results for the Ratio IC50 in [1] and in data set [3] were 532 and 119, respectively. Further, in data set [2], the IC50 turned out to be 0.01 nM.

For the molecule `CCCOCCn1c(=O)c(NC2CCC(O)CC2)nc2ncc(-c3ccc(OC)nc3)cc21` (stereo unspecified), the Ratio IC50 came to 675 in data set [1] and 48 in data set [3].

In the case of `CCCOCCn1c(=O)c(N2CCN(CCO)CC2)nc2ncc(-c3ccc(OC)nc3)cc21`, the figures for the Ratio IC50 in data set [1] and in data set [3] were 1770 and 245, respectively. For the same molecule, in [2], the IC50 was 0.35 nM.

In the case of `COc1ccc(-c2cc3c(nn2)c(NC2CCC(O)CC2)nc(=O)n3CCOCC(F)(F)F)cn1` (stereo unspecified), 0.04 nM corresponded to half-maximal inhibition in data set [2] (IC50). This counts as picomolar.

For `CCCOCCn1c(=O)nc(NCCC(=O)O)c2nnc(-c3ccc(OC)nc3)cc21`, the Ratio IC50 in data set [1] worked out at 250; in data set [3], 139. The IC50 in [2] is 0.05 nM.

For the molecule `CCCOCCn1c(=O)nc(NC2CCCC(C(=O)O)C2)c2nnc(-c3ccc(OC)nc3)cc21` (stereo unspecified), in [2], the IC50 amounted to 0.01 nM.

As to `CCCOCCn1c(=O)nc(N[C@@H]2CCCC[C@@H]2C(=O)O)c2nnc(-c3ccc(OC)nc3)cc21` (racemic), the Ratio IC50 came to 296 in [1] and 110 in data set [3]. In addition, in [2], half-maximal inhibition (IC50) was put at 0.02 nM.

As for `CCCOCCn1c(=O)nc(NCCOC(C)C)c2cnc(-c3ccc(OC)nc3)cc21`, the figures for the Ratio IC50 in data set [1] and in data set [3] were 9560 and 450, respectively. This molecule returned a concentration for half-maximal inhibition (IC50) in data set [2] of 0.1 nM.

Regarding `CCCOCCn1c(=O)nc(N[C@@H]2CCCC[C@H]2C(=O)O)c2nnc(-c3ccc(OC)nc3)cc21` (racemic), the figures for the Ratio IC50 in [1] and in [3] were 1390 and 47, respectively. In [2], this molecule showed an IC50 of 0.27 nM.

`CCOCCn1c(=O)nc(NC2CCC(O)CC2)c2nnc(-c3ccc(OC)nc3)cc21` (stereo unspecified): in [2], the IC50 worked out at 0.36 nM.

Regarding `CCCOCCn1c(=O)nc(N[C@H](C)C(=O)O)c2nnc(-c3ccc(OC)nc3)cc21`, the Ratio IC50 came to 76 in data set [1] and 110 in [3]. In data set [2], this molecule returned an IC50 of 0.13 nM.

For the molecule `CCCOCCn1c(=O)nc(NC2CCC(O)CC2)c2cnc(-c3ccc(OC)nc3)cc21` (stereo unspecified), the Ratio IC50 in data set [1] is 3950; in [3], 675. Moreover, the midpoint of inhibition in data set [2], the IC50, lay at 0.05 nM.

For the molecule `COc1ccc(-c2cc3c(nn2)c(N2CCN(CCO)CC2)nc(=O)n3CCOCC(F)(F)F)cn1`, the Ratio IC50 in data set [1] is more than 311; in [3], 818. For the same molecule, the IC50 in [2] amounted to 0.64 nM.

Consider `CCCOCCn1c(=O)nc(NC2CCNCC2)c2nnc(-c3ccc(OC)nc3)cc21`, for which the Ratio IC50 in data set [1] was determined as 1530; in data set [3], 576. Further, the IC50 in data set [2] is 1.31 nM.

For the molecule `CCCOCCn1c(=O)nc(NCCO)c2nnc(-c3ccc(OC)nc3)cc21`, the Ratio IC50 came to 240 in data set [1] and 290 in data set [3]. This molecule came in with an IC50 in [2] of 0.22 nM.

As to `CCCOCCn1c(=O)nc(NC2CCC(C(=O)O)CC2)c2nnc(-c3ccc(OC)nc3)cc21` (stereo unspecified), the Ratio IC50 turned out to be 541 in data set [1] and 246 in [3]. The molecule also registered an IC50 in data set [2] of 0.02 nM.

Regarding `CCOCCn1c(=O)nc(NCC(=O)N(C)C)c2nnc(-c3ccc(OC)nc3)cc21`, the Ratio IC50 in [1] is 199; in data set [3], 119. The molecule also registered an IC50 in [2] of 1.47 nM.

`CCCOCCn1c(=O)c(NC2CCC(O)CC2)nc2cnc(-c3ccc(OC)nc3)cc21` (stereo unspecified): the Ratio IC50 in data set [1] was 1320; in data set [3], 200. Moreover, the clearance in data set [4] and in data set [10] was 5.5 mL/min/kg throughout. The same molecule displayed a Vdu in the data set filed under Rattus norvegicus of 96 L/kg. Further, the IC50 in data set [2] is 0.05 nM. Besides, the bioavailability in data set [5] turned out to be 50%. In [6], the solubility stood at 21 µM (≈ 9.52 µg/mL). In addition, the figures for the Vd in data set [7] and in data set [8] were 1.35 L/kg and 3.5 L/kg, respectively. Also, in [9], the remaining at 1 h was determined as 84%.

`CCCOCCn1c(=O)nc(NC(C)(C)C(=O)O)c2nnc(-c3ccc(OC)nc3)cc21`: the Ratio IC50 stood at 129 in [1] and 145 in data set [3]. Besides, in [2], the IC50 amounted to 0.05 nM.

Take `CCCOCCn1c(=O)nc(N2CCN(CCO)CC2)c2nnc(-c3ccc(OC)nc3)cc21`: the Ratio IC50 is 834 in data set [1] and 124 in [3]. The IC50 in data set [2] was found to be 1.3 nM.
